# Assay outcomes: PubChem BioAssay, Johns Hopkins Ion Channel Center
# A selection: hits, their analogues and other compounds. The true share with any hit is near 3.7%.
# hERG protect – shields human hERG channel from block by proarrhythmic agents; Q12809; CHO-hERG, FluxOR thallium flux, dofetilide IC70 present; activation (rescue from dofetilide block), less the hit threshold, % at 10 µM; actives 0.51% (n = 310,000); AID 1511;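 active = activation above the mean of controls blocked by dofetilide plus 5 SD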;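 note: thallium influx through hERG after potassium depolarization seen as dye fluorescence rise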
# KCNQ1 pot – potentiates or activates the human KCNQ1 potassium channel | P51787 | CHO-K1 KCNQ1, thallium flux FluxOR fluorescence; hits give high values | B-score at 10 µM | actives 0.35% (n = 310,000);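 active = fluorescence ratio B-score, a plate-corrected score, at least three library SD, with initial intensity B-score within 5 SD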
#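 System: CHO-K1 cells stably expressing KCNQ1 / Medium: assay buffer for compound exposure, DMSO matched across wells / Reagent: thallium- and potassium-containing depolarizing buffer / Compound: one concentration, matched DMSO / Incubation: 20 min compound pretreatment at room temperature / Measured by: kinetic FluxOR fluorescence, 10 s baseline plus 110 s post-stimulus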
# KCNK3 inh – human KCNK3 channel inhibition, primary screen; CHO-KCNK3 thallium flux, FluxOR fluorescence; hits give low values; B-score at 10 µM; AID 602410; O14649; actives 0.84% (n = 340,000);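 active = B-score under library mean minus 4 SD, starting fluorescence ratio at most library mean plus 5 SD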;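 note: more negative B-score means stronger inhibition of thallium flux through KCNK3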
# KCNQ1 inh – blocks the human KCNQ1 potassium channel; B-score at 10 µM; CHO-K1 KCNQ1, FluxOR thallium flux fluorescence; hits give high values; P51787; actives 1.3% (n = 310,000);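 active = compounds whose thallium flux B-score, printed positive for inhibition, exceeds three library SD while starting fluorescence stays within three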;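 note: channel opened by potassium depolarization with thallium stimulus after 20 min compound exposure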
# Kir21 inh – Kir2.1 (mouse) channel inhibition; B-score at 10 µM; HEK293-Kir2.1, FluxOR thallium flux fluorescence; hits give low values; actives 0.85% (n = 310,000); AID 1672; P35561;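 active = fluorescence ratio B-score at or below minus 3 SD of library scores, with starting-brightness B-score within 2 SD, cut at about -4.2 in these data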;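 note: channel flux triggered by added potassium and thallium sulfate stimulus; B-score of peak minus minimum fluorescence over baseline after thallium stimulus; more negative B-score means stronger Kir2.1 block with less thallium influx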
# Target sequence (P35561 whole entry, looked up): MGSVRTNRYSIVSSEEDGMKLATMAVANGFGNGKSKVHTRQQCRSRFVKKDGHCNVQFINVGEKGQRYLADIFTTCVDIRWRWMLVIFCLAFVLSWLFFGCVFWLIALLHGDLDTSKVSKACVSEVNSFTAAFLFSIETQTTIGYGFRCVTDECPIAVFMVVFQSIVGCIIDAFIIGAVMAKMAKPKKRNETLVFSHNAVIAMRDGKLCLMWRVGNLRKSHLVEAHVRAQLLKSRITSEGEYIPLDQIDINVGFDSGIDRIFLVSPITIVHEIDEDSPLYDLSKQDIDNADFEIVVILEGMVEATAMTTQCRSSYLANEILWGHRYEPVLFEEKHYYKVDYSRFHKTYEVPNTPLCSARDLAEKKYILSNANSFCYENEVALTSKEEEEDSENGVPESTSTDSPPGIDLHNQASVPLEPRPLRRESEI
# KCNK9 block – human KCNK9 channel inhibition | HEK293 KCNK9, FluxOR thallium flux fluorescence; hits give low values | Q9NPC2 | B-score at 10 µM | actives 1.2% (n = 310,000) | AID 488922;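 active = ratio B-score over 3 SD below the library mean, with starting fluorescence within 5 SD of its mean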;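 note: negative B-score means less thallium flux so channel inhibition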
# KCNQ1 inh valid – human KCNQ1 channel inhibition, validation assay. shares compounds with KCNQ1 inh. KCNQ1 cell line, FluxOR thallium flux fluorescence. inhibition, % at 10 µM. actives 93% (n = 1,600);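 active = primary screen active, with duplicate mean exceeding buffer control mean plus 3 SD of buffer wells, cut at about 28% in these data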;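 note: 0% = buffer control ratio and 100% = XE991 inhibitor control ratio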
# CHO Tl flux – counter-screen for KCNQ1 inhibitors: effect in parental CHO cells; shares compounds with KCNQ1 inh; parental CHO-K1, FluxOR thallium flux fluorescence ratio; hits give low values; zero means no signal rise above baseline; fluorescence ratio (Tl flux) at 10 µM; actives 21% (n = 1,600); AID 588366;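 active = mean of duplicate thallium-flux fluorescence ratios in parental host cells more than 5 SD below the buffer control mean, cut at about 0.38 in these data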;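 note: ratio is peak minus minimum fluorescence divided by baseline fluorescence; actives read low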
# KCNQ1 ephys val – blocks human KCNQ1 current in automated patch clamp; shares compounds with KCNQ1 inh; KCNQ1-CHO cells; calls only at 10 µM; actives 20% (n = 490); AID 624120;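 active = KCNQ1 current drop exceeding 3 SD of negative control wells, seen in both duplicate runs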;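 note: steady state current during a 2 s step from -80 to +40 mV; negative values mean current inhibition and positive values mean potentiation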
# KCNQ2 inh – rat KCNQ2 inhibition in KCNQ1 inhibitor specificity screen; AID 651746; shares compounds with KCNQ1 inh; inhibition, % at 10 µM; actives 71% (n = 1,600); KCNQ2 cells, FluxOR thallium flux fluorescence;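 active = mean percent inhibition of the KCNQ2 thallium signal more than 5 SD above the buffer-only control wells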;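 note: KCNQ2 expressed in CHO cells; 0% = buffer control wells and 100% = XE-991 inhibitor control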
# KCNQ1-KCNE1 inh – KCNQ1 inhibitor that also blocks human KCNQ1/KCNE1 channel; inhibition, % at 10 µM; KCNQ1/KCNE1 cells, FluxOR thallium flux fluorescence; actives 77% (n = 1,600); shares compounds with KCNQ1 inh;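 active = mean percent inhibition of duplicate wells above the buffer-only control mean plus 3 SD of those controls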;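 note: 0% = buffer only wells and 100% = XE-991 inhibitor control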
# An asterisk follows results filed as active; i = inactive; / = not tested or not shown; + = active, no number.
SMILES,hERG protect,KCNQ1 pot,KCNK3 inh,KCNQ1 inh,Kir21 inh,KCNK9 block,KCNQ1 inh valid,CHO Tl flux,KCNQ2 inh,KCNQ1-KCNE1 inh,others
O=C(Cc1ccc(S(=O)(=O)N2CCOCC2)s1)N(Cc1ccccc1)c1ccccc1,-17,i,i,i,-0.27,i,/,/,/,/,
COC(=O)CNC(=O)C1Nc2ccc(OC(F)(F)F)cc2C2C=CCC12 (stereo not drawn),-11,i,i,i,0.63,i,/,/,/,/,
Cc1ccc(S(=O)(=O)N(Cc2ccccc2)Cc2ccco2)cc1,-15,i,i,7*,-5*,i,96*,0.46,93%*,40%*,KCNQ1 ephys val=i
COc1ccc(C(NC(=O)C2CCCCC2)c2c(O)ccc3ccccc23)cc1 (stereo not drawn),-5,i,i,7*,1.2,i,82*,0.43,89%*,92%*,
Cc1ccc(C(=O)NCC(=O)NCCSc2ccc(Br)cc2)cc1,-13,i,i,i,-0.71,i,/,/,/,/,
COc1ccccc1-n1c(SC)nc2c(sc(=S)n2-c2ccccc2)c1=O,-9,i,i,i,-0.75,i,/,/,/,/,
COc1ccc(C(=O)OCn2nnc3ccccc3c2=O)cc1,-15,i,i,i,-0.1,i,/,/,/,/,
COc1cc(/C=C/c2nnc3c4ccccc4ncn23)cc(OC)c1OC,-5,i,i,6*,-0.88,i,44*,0.54,60%*,34%*,
COC(CNC(=O)c1ccc2c3c(onc13)-c1ccccc1C2=O)OC,-46,i,i,6*,-12,i,+,0.086*,i,i,
O=C(NC1CCCCC1)C1CCCN(S(=O)(=O)c2cccc3cccnc23)C1 (stereo not drawn),-14,i,i,i,-0.01,i,/,/,/,/,
O=S(=O)(Nc1ccc2c(c1)OCO2)c1cccc(Br)c1,/,/,i,/,/,/,/,/,/,/,
COc1nc(-c2ccccc2)cc(-c2ccc(OC)c(OC)c2)n1,-17,i,i,7*,0.57,i,119*,0.39,110%*,131%*,KCNQ1 ephys val=i
COc1cc(CNc2ncc(-c3ccc(Cl)cc3)n2C)cc(OC)c1OC,-6,i,i,i,0.6,i,/,/,/,/,
CC(=O)c1cccc(NC(=O)c2ccc3c(c2)CCN3S(=O)(=O)c2ccccc2)c1,-9,i,i,6*,-0.31,i,65*,0.53,i,78%*,
CN(C(=O)c1cccc(NC(=O)Cc2ccc(NC(=O)C3CCCN(C(=O)C4CC4)C3)cc2)c1)C1CCC1 (stereo not drawn),/,/,i,/,/,/,/,/,/,/,
COc1ccccc1Oc1ccc(Oc2ccccc2OC)cc1,-8,i,i,7*,0.96,i,126*,0.36*,125%*,108%*,
CC(C)CCN(C(=O)c1ccc(Br)cc1)c1c(N)n(Cc2ccccc2)c(=O)[nH]c1=O,/,/,i,/,/,/,/,/,/,/,
CC(C)(C)C1CCC2(CC1)C(C#N)=C(SCC(=O)NC1CCCCC1)NC(=O)C2C#N (stereo not drawn),-7,i,i,9*,-1.9,i,72*,0.42,72%*,i,
COc1ccccc1N1CCN(C(C)C(=O)N2CC(C)OC(C)C2)CC1 (stereo not drawn),-14,i,i,i,-1.1,i,/,/,/,/,
COc1ccc([N+](=O)[O-])cc1N(CC(=O)N1CCCCC1)S(C)(=O)=O,-9,i,i,i,-1.8,i,/,/,/,/,
COc1ccc(S(=O)(=O)N2CCOCC2)cc1NC(=O)COC(=O)C1CC1C (stereo not drawn),/,/,i,/,/,/,/,/,/,/,
Cn1ncc(Br)c1NC(=O)Nc1ccc(OC(F)(F)F)cc1,-12,i,i,8*,-0.06,i,79*,0.49,132%*,i,
Cc1cc(NC(=O)CN2C(=O)[C@@H]3[C@H](C2=O)[C@@H]2C[C@H]3C(Br)C2Br)no1 (stereo partly drawn),-5,i,i,i,0.29,i,/,/,/,/,
Cc1ccc(OCCN2CCN(c3ncnc4sc(C)c(C)c34)CC2)cc1,-19,i,-11*,11*,-2.8,i,126*,0.37*,140%*,108%*,
CCOc1ccc(NC(=O)Nc2ccc3nsnc3c2)cc1,-11,i,i,12*,-0.08,i,27*,0.55,i,i,
SMILES,hERG protect,KCNQ1 pot,KCNK3 inh,KCNQ1 inh,Kir21 inh,KCNK9 block,KCNQ1 inh valid,CHO Tl flux,KCNQ2 inh,KCNQ1-KCNE1 inh,others
O=C(Nc1cccc(S(=O)(=O)N2CCCCC2)c1)Nc1ccc(Cl)cc1Cl,-10,i,i,7*,1.7,i,98*,0.45,97%*,70%*,KCNQ1 ephys val=i
NC(=O)CCn1c2ccccc2c2ccccc21,-9,i,i,i,2.6,i,/,/,/,/,
OCCN1CCN(C(=S)NC2CCCC2)CC1,-12,i,i,10*,1.2,i,83*,0.52,i,110%*,
O=C(NCCCCc1ccccc1)Nc1cccc(F)c1,-15,i,i,6*,-0.53,i,61*,0.52,i,36%*,
Cc1ccc2c(CSc3nnnn3C)cc(=O)oc2c1,-12,i,i,i,-0.69,i,/,/,/,/,
OCCNc1nc(Nc2ccc(Br)cc2)nc2ccccc12,-8,i,/,15*,-13*,i,0,0.46,78%*,i,
CC1(C)Cc2c(cnn2-c2ccc(F)cc2)C(NC(=O)C2CCC2)C1 (stereo not drawn),-6,i,i,8*,-0.53,i,103*,0.46,70%*,112%*,KCNQ1 ephys val=+
CS(=O)(=O)Nc1cccc(C2=NN(S(=O)(=O)c3ccc(F)cc3)C(c3cccs3)C2)c1 (stereo not drawn),-15,i,i,i,-2.2,i,/,/,/,/,
O=C(Nc1cccc(Cl)c1)Nc1ccc2nccnc2c1,-8,i,i,7*,-0.02,i,98*,0.43,92%*,100%*,KCNQ1 ephys val=i
COc1ccc(C(=O)NCC(=O)OCC(=O)Nc2ncc(Cl)cc2Cl)cc1[N+](=O)[O-],/,/,i,/,/,/,/,/,/,/,
